molecular target: T1, Intracellular chorismate mutase (Mycobacterium tuberculosis) (UniProt P9WIC1); experiment: Inhibition of Mycobacterium tuberculosis chorismate mutase at 50 uM using chorismate substrate by spectrophotometry
T1 sequence (whole entry): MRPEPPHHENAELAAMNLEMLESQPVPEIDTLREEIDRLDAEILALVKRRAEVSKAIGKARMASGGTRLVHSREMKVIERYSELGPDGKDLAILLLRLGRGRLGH
Summary of the method: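 His-tagged MtCM expressed in E. coli BL21(DE3) and purified by Ni-NTA. Started with 180 pmol enzyme, 5 min at 37 °C, stopped with 1 N HCl. Prephenate formation read at A274 against no-enzyme blanks. % inhibition = 100 − residual activity.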

Q: For `O=c1c2c3c(sc2ncn1-c1ccccc1)CCCCC3`, which inhibition is on record?
A: 13%

Q: How did the inhibition turn out when `CC(C)(C)OC(=O)N1CCc2c(sc3ncn(-c4ccccc4)c(=O)c23)C1` was run?
A: 37.2%

Q: With `O=c1c2c3c(sc2ncn1-c1cccc(Cl)c1)CCCC3` as the molecule, how does the inhibition read?
A: 42.5%

Q: With `O=c1c2c3c(sc2ncn1-c1ccccc1)CCCC3` as the molecule, how does the inhibition read?
A: 35.6%

Q: For `O=C(c1ccccc1I)N1CCc2c(sc3ncn(-c4ccccc4)c(=O)c23)C1`, which inhibition is on record?
A: 12.6%

Q: Which inhibition does the source give for `O=c1c2c3c(sc2ncn1-c1ccc(F)cc1)CCCC3` here?
A: 12.8%

Q: For `Cc1csc2ncn(-c3ccc(F)cc3)c(=O)c12`, which inhibition is on record?
A: 17.7%

Q: With `O=Cc1cccc(-n2cnc3sc4c(c3c2=O)CCCC4)c1` as the molecule, how does the inhibition read?
A: 45.3%

Q: For `O=c1c2c3c(sc2ncn1-c1ccc(F)cc1)CCCCC3`, which inhibition is on record?
A: 14.6%

Q: `CC(C)(C)OC(=O)N1CCc2c(sc3ncn(-c4cccc(C=O)c4)c(=O)c23)C1` was tested. Which inhibition did it give?
A: 49.9%

Q: How did the inhibition turn out when `COc1cccc(-n2cnc3sc4c(c3c2=O)CCCC4)c1` was run?
A: 47%

Q: For `O=c1c2c3c(sc2ncn1-c1ccc2ccccc2c1)CCCC3`, which inhibition is on record?
A: 33%

Q: Which inhibition does the source give for `O=c1c2c3c(sc2ncn1-c1ccccc1)CNCC3` here?
A: 36.2%

molecular target: T2, Intracellular chorismate mutase (Mycobacterium tuberculosis, UniProt P9WIC1); experiment: Inhibition of Mycobacterium tuberculosis chorismate mutase using chorismate substrate in dose response study by spectrophotometry
T2 sequence (P9WIC1 whole entry): T1 sequence (whole entry)

Q: How did the IC50 turn out when `COc1cc(CCNc2c([N+](=O)[O-])cc(C(=O)O)cc2S(N)(=O)=O)cc(OC)c1` was run?
A: < 10 µM

Q: Which IC50 does the source give for `CC(C)(C)OC(=O)N1CCc2c(sc3ncn(-c4cccc(C=O)c4)c(=O)c23)C1` here?
A: 23.9 µM

Q: Which IC50 does the source give for `COc1cccc(-n2cnc3sc4c(c3c2=O)CCCC4)c1` here?
A: 19.8 µM
